This is an account of results in ChEMBL document CHEMBL4177540, “Corymbulosins D-H, 2-Hydroxy- and 2-Oxo-clerodane Diterpenes from the Bark of Laetia corymbulosa” (J Nat Prod, 2017).

Common to all, as to format: functional, cell-based
Assay [1] concerns A549. The experiment in a line: Antiproliferative activity against human A549 cells incubated for 72 hrs by SRB assay. As to conditions: A549, 72 h. (In general: The SRB assay estimates cell density from bound dye.)
In assay [2] the test system is MDA-MB-231. In words: Antiproliferative activity against human MDA-MB-231 cells incubated for 72 hrs by SRB assay. The note with it: MDA-MB-231, 72 h.
For assay [3], the system named is MCF7. In words: Antiproliferative activity against human MCF7 cells incubated for 72 hrs by SRB assay. As to conditions: MCF7, 72 h. An outline of the steps:
(§1)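 Cells in RPMI-1640 with 2 mM L-glutamine, 25 mM HEPES, 10% FBS, streptomycin and penicillin. Seeded at 4,000−12,000 cells per well, then exposed to compound for 72 h. Fixed with 10% trichloroacetic acid, stained with 0.04% SRB, dye taken up in 10 mM Tris base, absorbance read at 515 nm. IC50 is 50% reduction versus untreated cells, from at least three independent experiments run in duplicate.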

Assay [4] concerns KB. In words: Antiproliferative activity against human KB cells incubated for 72 hrs by SRB assay.
Assay [5] is described as follows: Antiproliferative activity against human KBVIN cells incubated for 72 hrs by SRB assay. The method in brief:
as §1

pIC50: −log10 of the molar value.

On to `C=CC(=C)CC[C@]1(C)[C@H](C)C[C@H](OC(=O)/C=C\C=C/CCCCC)[C@@]23C(=C[C@@H](O)C[C@@H]12)[C@@H](OC(C)=O)O[C@H]3OC(C)=O`, for which the negative-log IC50 (pIC50) (in general, −log10 of the IC50, conventionally taken in molar units) in assay [1] was 5.32; in assay [2], 5.29; in assay [3], 5.28; in assay [4] it was 5.31; in assay [5], 5.32.
`C=CC(=C)CC[C@]1(C)[C@H](C)C[C@H](OC(=O)CCCCCCCCC)[C@@]23C(=CC(=O)C[C@@H]12)[C@@H](OC(C)=O)O[C@H]3OC(C)=O`: the negative-log IC50 (pIC50) in assay [1] was < 5.00; in assay [2], < 5.00; in assay [3], 5.08; in assay [4], 5.23; in assay [5] it was 5.01.
Take `C=CC(=C)CC[C@]1(C)[C@H](C)C[C@H](OC(=O)CCCCCCCCC)[C@@]23C(=C[C@@H](O)C[C@@H]12)[C@@H](OC(C)=O)O[C@H]3OC(C)=O`: the pIC50 in assay [1] is 5.28; in assay [2] it was 5.27; in assay [3] it was 5.27; in assay [4] it was 5.35; in assay [5], 5.32.
`C=CC(=C)CC[C@]1(C)[C@H](C)C[C@H](OC(=O)/C=C\C=C/CCCCC)[C@@]23C(=C[C@H](O)C[C@@H]12)[C@@H](OC(C)=O)O[C@H]3OC(C)=O`: the pIC50 was 5.34 in assay [1]; 5.32 in assay [2]; 5.32 in assay [3]; 5.32 in assay [4]; 5.31 in assay [5].
With `C=CC(=C)CC[C@]1(C)[C@H](C)C[C@H](OC(=O)CCCCCCC)[C@@]23C(=C[C@H](O)C[C@@H]12)[C@@H](OC(C)=O)O[C@H]3OC(C)=O`, the negative logarithm of the IC50 (pIC50) in assay [1] is 5.33; in assay [2], 5.29; in assay [3], 5.31; in assay [4], 5.30; in assay [5], 5.31.
With `C=CC(=C)CC[C@]1(C)[C@H](C)C[C@H](OC(=O)CCCCCCCCC)[C@@]23C(=C[C@H](O)C[C@@H]12)[C@@H](OC(C)=O)O[C@H]3OC(C)=O`, the negative logarithm of the IC50 (pIC50) is 5.33 in assay [1]; 5.28 in assay [2]; 5.30 in assay [3]; 5.30 in assay [4]; 5.31 in assay [5].
